Cl transport mod – modulates chloride dependent transport by human KCC2; Q9H2X9; KCC2 cells, thallium flux FluoZin-2 fluorescence; B-score of Tl+ flux slope (higher = more flux/activation; lower = inhibition) at 10 µM; 2.2% of 190,000 active; AID 1456;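 active means thallium flux slope and its plate-corrected score both differing from the plate sample mean at a set confidence after two filtering rounds, in either direction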;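 further: slope of fluorescence scaled to starting intensity during 10 to 20 s after thallium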
PKD1 inh – PKD1 (human) kinase inhibition. AID 797. inhibition, % (no concentration beside the values). 0.056% of 200,000 active. PKD1 kinase fluorescence polarization assay; in the data active means inhibition above about 50%
MDM2 E3 inh – blocks human Mdm2 ubiquitin ligase activity; Q00987; signal enhancement, % at 5 µM; 0.11% of 210,000 active; cell-based MDM2 ubiquitination luciferase reporter, 2 h; 0 = plate control, 100 = twice control, blank-subtracted; AID 1230;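 active means signal enhancement of 30% or more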;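 further: luminescence tracks abundance of the self-degrading MDM2-luciferase fusion protein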
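Timing – 2 h compound exposure at 37 °C · Assay system – mammalian cells stably expressing self-ubiquitinating, self-degrading MDM2 E3–luciferase fusion · Amount – 2000 cells seeded into each well · Measure – % luminescence enhancement versus blank-corrected plate control mean · Measured by – SteadyLite luminescence, 15 min reagent step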
ROMK primary – modulates human ROMK potassium channel activity. P48048. Tet-inducible ROMK, thallium flux fluorescence; actives lie on both sides. B-score at 10 µM. 2% of 130,000 active;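 active means signal ratio slope over the read window, or its plate-corrected B-score, at least 3 SD from the plate mean, either direction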;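 further: B-score of the F/F0 ratio slope over 7 to 12 s after thallium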
Target sequence (P48048 whole entry, looked up): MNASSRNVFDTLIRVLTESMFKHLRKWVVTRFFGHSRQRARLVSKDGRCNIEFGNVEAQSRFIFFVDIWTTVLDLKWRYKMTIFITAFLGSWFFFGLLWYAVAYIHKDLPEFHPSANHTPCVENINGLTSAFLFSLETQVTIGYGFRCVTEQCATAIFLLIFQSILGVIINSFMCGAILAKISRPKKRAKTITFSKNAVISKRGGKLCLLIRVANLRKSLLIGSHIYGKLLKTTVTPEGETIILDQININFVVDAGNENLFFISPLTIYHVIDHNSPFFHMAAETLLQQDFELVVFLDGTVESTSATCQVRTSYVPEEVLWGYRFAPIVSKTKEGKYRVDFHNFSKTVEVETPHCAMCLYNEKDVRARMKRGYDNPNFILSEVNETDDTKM
Arbovirus inh – antivirals against arbovirus infection. 0.37% of 200,000 active. AID 1251. inhibition, % at 10 µM. arbovirus infection cell-based antiviral screen; in the data active means inhibition above about 30%
Calpain2 inh – inhibitors of pig calpain II. purified calpain II, fluorogenic peptide substrate, 30 min. inhibition, % at 16 µM. 0.37% of 220,000 active. AID 1236;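 active means inhibition above about 50%, limit read from the data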
KCC2 secondary – KCC2 (human) modulation, secondary assay | shares compounds with Cl transport mod | HEK293-KCC2, thallium flux, FluoZin2 fluorescence; stronger effect = higher value | normalised thallium flux (F/F0 slope) at 10 µM | 15% of 3,700 active | AID 1713;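 active means thallium flux slope above the same plate's solvent-only control mean plus 3 SD; inconclusive means the two replicate wells disagree; inactive means no significant difference from solvent-only control wells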
KCC2 bumet counter – thallium flux despite bumetanide block in KCC2 cells, secondary assay 3; shares compounds with Cl transport mod; normalized thallium flux at 10 µM; HEK293-KCC2 + bumetanide/ouabain, thallium flux FluoZin2; stronger effect = higher value; 49% of 3,700 active;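 active means thallium entry rate above the same plate's blocked-transporter control wells by more than 3 SD; inconclusive means the two repeat wells disagree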;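 further: raw slope of fluorescence over initial fluorescence between 10 and 20 s after thallium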
KCC2 sec2 – KCC2 (human) modulation, second secondary assay; HEK293-KCC2, thallium flux FluoZin2 fluorescence; actives lie on both sides; F/F0 rise rate, 10–20 s post-thallium; shares compounds with Cl transport mod; 23% of 3,700 active; normalized thallium flux at 10 µM;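 active means thallium flux slope more than 3 SD above or below the plate's solvent-only control mean, mostly below; inconclusive means the two repeat wells disagreed; inactive means no significant shift from solvent-only controls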;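 further: raw slope with 0.1% DMSO as baseline and bumetanide as block control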
HEK293 Tl flux – counter-screen for KCC2 modulators: effect in parental HEK293 cells | shares compounds with Cl transport mod | thallium flux FluoZin2, ouabain; baseline-ratio fluorescence slope, 10–20 s after thallium | thallium flux rate (normalised fluorescence) at 10 µM | 46% of 3,700 active;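 active means thallium flux rate significantly above the same plate's solvent-only control wells, beyond their mean plus 3 SD; inconclusive means the two replicate wells gave conflicting results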
KCC2 retest ouab – KCC2 (human) modulation, ouabain retest; shares compounds with Cl transport mod; raw Tl+ flux slope (below DMSO = inhibition, above = activation) at 10 µM; 48% of 3,700 active; HEK293-KCC2, thallium flux FluoZin2 fluorescence; bidirectional: low = inhibitor, high = activator;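 active means thallium flux slope beyond 3 SD from same-plate DMSO control mean in most replicates, usually higher, sometimes lower; inconclusive means repeat tests gave conflicting results; inactive means no significant difference from controls in most replicates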;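 further: slope of initial-normalized fluorescence between seconds 10 and 20 after thallium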
HEK293 Tl flux2 – parental HEK flux effect, counter-screen 2; shares compounds with Cl transport mod; HEK293 parental, thallium flux FluoZin-2 fluorescence slope; thallium flux slope at 10 µM; 33% of 3,700 active; AID 1718;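 active means thallium flux slope above the same plate's solvent-control mean plus 3 SD in both duplicate wells; inconclusive means duplicate wells that disagreed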;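 further: run without ouabain in cells lacking the KCC2 cotransporter; slope of fluorescence scaled to its starting value between 10 and 20 s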
* marks the source's active call; other numbers are inactive results. Sampled rows, rich in hits. Any-hit rate of the full collection: about 3.7%.

For CCn1c(=O)n(CC)c2cc(S(=O)(=O)N3CCC(c4ccccc4)CC3)ccc21 the results were PKD1 inh 5, MDM2 E3 inh 8, ROMK primary -2.5, Arbovirus inh 2, Calpain2 inh -12, KCC2 secondary 0.0062, KCC2 bumet counter 0.0047, KCC2 sec2 0.025*, HEK293 Tl flux 0.007, KCC2 retest ouab 0.017* and HEK293 Tl flux2 0.01.
Screening CCCn1cnc2sc(CC)cc2c1=O returned PKD1 inh 9, MDM2 E3 inh -6, ROMK primary -1.3, Arbovirus inh 0 and Calpain2 inh -9.
`O=C(N/N=C/c1cccc([N+](=O)[O-])c1)c1ccccc1-n1cccc1` gave Cl transport mod 0.11, PKD1 inh 2, MDM2 E3 inh -6, ROMK primary 1.1, Arbovirus inh 6 and Calpain2 inh 14.
CC1CNCCN1S(=O)(=O)c1cccc2cnccc12 (stereo unspecified) was read as Cl transport mod 0.44, PKD1 inh 20, Arbovirus inh 25 and Calpain2 inh 4.
CCCCNC(=S)N/N=C/c1ccc(C)s1 was read as Cl transport mod 4*, PKD1 inh 6, MDM2 E3 inh -19, ROMK primary -0.94, Arbovirus inh 2, Calpain2 inh 41, KCC2 secondary inconclusive, KCC2 bumet counter 0.027*, KCC2 sec2 0.031, HEK293 Tl flux 0.012*, KCC2 retest ouab 0.021* and HEK293 Tl flux2 0.014*.
COC(=O)c1ccccc1NC(=S)NC(=O)c1ccccc1C was read as Cl transport mod 4.7*, PKD1 inh -8, MDM2 E3 inh -1, ROMK primary -1.3, Arbovirus inh 9, Calpain2 inh -21, KCC2 secondary 0.01, KCC2 bumet counter 0.04*, KCC2 sec2 0.03, HEK293 Tl flux 0.013*, KCC2 retest ouab inconclusive and HEK293 Tl flux2 inconclusive.
For O=C(O)c1sccc1SCc1ccc(Cl)cc1Cl the results were PKD1 inh 1, MDM2 E3 inh -10, Arbovirus inh 16, Calpain2 inh -25, KCC2 secondary 0.015, KCC2 bumet counter 0.0048, KCC2 sec2 0.022*, HEK293 Tl flux 0.0055*, KCC2 retest ouab 0.011* and HEK293 Tl flux2 0.0082.
Screening Cn1c(=O)cc(SCC(=O)N2CCN(c3ccccn3)CC2)c2ccccc21 returned Cl transport mod -3.5*, PKD1 inh -6, MDM2 E3 inh 2, Arbovirus inh -4, Calpain2 inh 1, KCC2 secondary 0.0076, KCC2 bumet counter 0.0067, KCC2 sec2 0.031, HEK293 Tl flux 0.0069, KCC2 retest ouab 0.018* and HEK293 Tl flux2 0.0098.
`COc1cc(SC)ccc1C(=O)N(Cc1ccccc1)c1ccccn1` gave Cl transport mod -0.71, MDM2 E3 inh -11 and Calpain2 inh 14.
